What was measured:
Fibroblast = assay: Incucyte cell viability with human fibroblast; assay type: toxicity, cell-based; settings: 10 µM, compound concentration 10 uM; also: filed as whole numbers so only -1 and 0 and 1 occur
HEK-293T = assay: Multiplex assay against HEK293T; assay type: toxicity, cell-based; settings: human;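 as to Population Tubulin-Different-Phenotype (%): share of the cells with healthy nuclei that show this phenotype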
How it was run: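 Hoechst33342, BioTracker Green Microtubule Cytoskeleton Dye, MitoTracker Red and Annexin V Alexa Fluor 680 were added to live cells at seeding, and imaging on a CQ1 microscope at 37°C and 5% CO2 followed compound addition. Gating by CellPathfinder machine learning separated cells into Hoechst high-intensity objects or normal cells, then normal cells into healthy, pyknosed or fragmented nuclei, then pyknosed cells into mitotic or apoptotic. Per cents of healthy-nucleus cells are reported for the tubulin, mitochondrial-mass and membrane-permeability phenotypes.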

[1] = 12 h, 1 µM, compound concentration 1 uM, replicate 1
[2] = 12 h, 1 µM, compound concentration 1 uM, replicate 2
[3] = 12 h, 10 µM, compound concentration 10 uM, replicate 1
[4] = 12 h, 10 µM, compound concentration 10 uM, replicate 2
[5] = 24 h, 1 µM, compound concentration 1 uM, replicate 1
[6] = 24 h, 1 µM, compound concentration 1 uM, replicate 2
[7] = 24 h, 10 µM, compound concentration 10 uM, replicate 1
[8] = 24 h, 10 µM, compound concentration 10 uM, replicate 2
[9] = 48 h, 1 µM, compound concentration 1 uM, replicate 1
[10] = 48 h, 1 µM, compound concentration 1 uM, replicate 2
[11] = 48 h, 10 µM, compound concentration 10 uM, replicate 1
[12] = 48 h, 10 µM, compound concentration 10 uM, replicate 2

In the case of `Nc1nc2c(c(N3CCNCC3)n1)CCC1=C2[C@@H]2CCCC[C@@H]2O1`, the “Growth Rate” value (Fibroblast; 0 h, replicate number 1, timepoint 0 hours) is reported as 0, the “Growth Rate” value (Fibroblast; 6 h, replicate number 1, timepoint 6 hours) is reported as 1 and the “Growth Rate” value (Fibroblast; 6 h, replicate number 2, timepoint 6 hours) is reported as 0. For the same compound, the “Growth Rate” value (Fibroblast; 12 h, replicate number 1, timepoint 12 hours) was 0, the “Growth Rate” value (Fibroblast; 18 h, replicate number 1, timepoint 18 hours) was 0 and the “Growth Rate” value (Fibroblast; 24 h, replicate number 1, timepoint 24 hours) was 0. The “Population Apoptotic (%)” value (HEK-293T; [1]) was 34%, the “Population Fragmented Nuclei (%)” value (HEK-293T; [1]) was 7% and the “Population Hoechst High Intensity Objects (%)” value (HEK-293T; [1]) was 10%. For the same compound, the “Population Membrane Permeable-Phenotype (%)” value (HEK-293T; [1]) was 3%, the “Population Mitochondria Different-Phenotype (%)” value (HEK-293T; [1]) was 82% and the “Population Mitotic Cells (%)” value (HEK-293T; [1]) was 65%. The “Population Normal (%)” value (HEK-293T; [1]) was 89%, the “Population Pyknosed Nuclei (%)” value (HEK-293T; [1]) was 50% and the “Population Tubulin-Different-Phenotype (%)” value (HEK-293T; [1]) was 48%. For the same compound, the “Total Cell Count” value (HEK-293T; [1]) was 236, the “Population Apoptotic (%)” value (HEK-293T; [2]) was 21% and the “Population Fragmented Nuclei (%)” value (HEK-293T; [2]) was 4%. The “Population Healthy Nuclei (%)” value (HEK-293T; [2]) was 41%, the “Population Hoechst High Intensity Objects (%)” value (HEK-293T; [2]) was 4% and the “Population Membrane Permeable-Phenotype (%)” value (HEK-293T; [2]) was 6%. The “Population Mitochondria Different-Phenotype (%)” value (HEK-293T; [2]) was 33%, the “Population Mitotic Cells (%)” value (HEK-293T; [2]) was 78% and the “Population Normal (%)” value (HEK-293T; [2]) was 95%. For the same compound, the “Population Pyknosed Nuclei (%)” value (HEK-293T; [2]) was 53%, the “Population Tubulin-Different-Phenotype (%)” value (HEK-293T; [2]) was 25% and the “Total Cell Count” value (HEK-293T; [2]) was 217. For the same compound, the “Population Apoptotic (%)” value (HEK-293T; [3]) was 76%, the “Population Fragmented Nuclei (%)” value (HEK-293T; [3]) was 7% and the “Population Healthy Nuclei (%)” value (HEK-293T; [3]) was 33%. The “Population Hoechst High Intensity Objects (%)” value (HEK-293T; [3]) was 15%, the “Population Membrane Permeable-Phenotype (%)” value (HEK-293T; [3]) was 4% and the “Population Mitochondria Different-Phenotype (%)” value (HEK-293T; [3]) was 97%. The “Population Mitotic Cells (%)” value (HEK-293T; [3]) was 23%, the “Population Normal (%)” value (HEK-293T; [3]) was 84% and the “Population Pyknosed Nuclei (%)” value (HEK-293T; [3]) was 59%. For the same compound, the “Population Tubulin-Different-Phenotype (%)” value (HEK-293T; [3]) was 98%, the “Total Cell Count” value (HEK-293T; [3]) was 238 and the “Population Apoptotic (%)” value (HEK-293T; [4]) was 58%. The “Population Fragmented Nuclei (%)” value (HEK-293T; [4]) was 5%, the “Population Healthy Nuclei (%)” value (HEK-293T; [4]) was 32% and the “Population Hoechst High Intensity Objects (%)” value (HEK-293T; [4]) was 7%. For the same compound, the “Population Membrane Permeable-Phenotype (%)” value (HEK-293T; [4]) was 1%, the “Population Mitochondria Different-Phenotype (%)” value (HEK-293T; [4]) was 88% and the “Population Mitotic Cells (%)” value (HEK-293T; [4]) was 41%. The “Population Normal (%)” value (HEK-293T; [4]) was 92%, the “Population Pyknosed Nuclei (%)” value (HEK-293T; [4]) was 61% and the “Population Tubulin-Different-Phenotype (%)” value (HEK-293T; [4]) was 95%. The “Total Cell Count” value (HEK-293T; [4]) was 200, the “Population Apoptotic (%)” value (HEK-293T; [5]) was 49% and the “Population Fragmented Nuclei (%)” value (HEK-293T; [5]) was 12%. The “Population Healthy Nuclei (%)” value (HEK-293T; [5]) was 59%, the “Population Hoechst High Intensity Objects (%)” value (HEK-293T; [5]) was 10% and the “Population Membrane Permeable-Phenotype (%)” value (HEK-293T; [5]) was 1%. The “Population Mitochondria Different-Phenotype (%)” value (HEK-293T; [5]) was 70%, the “Population Mitotic Cells (%)” value (HEK-293T; [5]) was 50% and the “Population Normal (%)” value (HEK-293T; [5]) was 89%. The “Population Pyknosed Nuclei (%)” value (HEK-293T; [5]) was 28%, the “Population Tubulin-Different-Phenotype (%)” value (HEK-293T; [5]) was 47% and the “Total Cell Count” value (HEK-293T; [5]) was 298. The “Population Apoptotic (%)” value (HEK-293T; [6]) was 18%, the “Population Fragmented Nuclei (%)” value (HEK-293T; [6]) was 8% and the “Population Hoechst High Intensity Objects (%)” value (HEK-293T; [6]) was 3%. The “Population Membrane Permeable-Phenotype (%)” value (HEK-293T; [6]) was 2%, the “Population Mitochondria Different-Phenotype (%)” value (HEK-293T; [6]) was 29% and the “Population Mitotic Cells (%)” value (HEK-293T; [6]) was 81%. The “Population Normal (%)” value (HEK-293T; [6]) was 96%, the “Population Pyknosed Nuclei (%)” value (HEK-293T; [6]) was 32% and the “Population Tubulin-Different-Phenotype (%)” value (HEK-293T; [6]) was 29%. For the same compound, the “Total Cell Count” value (HEK-293T; [6]) was 264, the “Population Apoptotic (%)” value (HEK-293T; [7]) was 80% and the “Population Fragmented Nuclei (%)” value (HEK-293T; [7]) was 8%. For the same compound, the “Population Healthy Nuclei (%)” value (HEK-293T; [7]) was 40%, the “Population Hoechst High Intensity Objects (%)” value (HEK-293T; [7]) was 27% and the “Population Membrane Permeable-Phenotype (%)” value (HEK-293T; [7]) was 0%. The “Population Mitotic Cells (%)” value (HEK-293T; [7]) was 19%, the “Population Normal (%)” value (HEK-293T; [7]) was 72% and the “Population Pyknosed Nuclei (%)” value (HEK-293T; [7]) was 51%. For the same compound, the “Population Tubulin-Different-Phenotype (%)” value (HEK-293T; [7]) was 95%, the “Total Cell Count” value (HEK-293T; [7]) was 241 and the “Population Apoptotic (%)” value (HEK-293T; [8]) was 81%. For the same compound, the “Population Fragmented Nuclei (%)” value (HEK-293T; [8]) was 3%, the “Population Healthy Nuclei (%)” value (HEK-293T; [8]) was 42% and the “Population Hoechst High Intensity Objects (%)” value (HEK-293T; [8]) was 16%. For the same compound, the “Population Membrane Permeable-Phenotype (%)” value (HEK-293T; [8]) was 2%, the “Population Mitochondria Different-Phenotype (%)” value (HEK-293T; [8]) was 100% and the “Population Mitotic Cells (%)” value (HEK-293T; [8]) was 18%. For the same compound, the “Population Normal (%)” value (HEK-293T; [8]) was 83%, the “Population Pyknosed Nuclei (%)” value (HEK-293T; [8]) was 54% and the “Population Tubulin-Different-Phenotype (%)” value (HEK-293T; [8]) was 100%. For the same compound, the “Total Cell Count” value (HEK-293T; [8]) was 190, the “Population Apoptotic (%)” value (HEK-293T; [9]) was 36% and the “Population Healthy Nuclei (%)” value (HEK-293T; [9]) was 79%. The “Population Hoechst High Intensity Objects (%)” value (HEK-293T; [9]) was 7%, the “Population Membrane Permeable-Phenotype (%)” value (HEK-293T; [9]) was 1% and the “Population Mitochondria Different-Phenotype (%)” value (HEK-293T; [9]) was 25%. The “Population Mitotic Cells (%)” value (HEK-293T; [9]) was 63%, the “Population Normal (%)” value (HEK-293T; [9]) was 92% and the “Population Pyknosed Nuclei (%)” value (HEK-293T; [9]) was 11%. For the same compound, the “Population Tubulin-Different-Phenotype (%)” value (HEK-293T; [9]) was 26%, the “Total Cell Count” value (HEK-293T; [9]) was 532 and the “Population Apoptotic (%)” value (HEK-293T; [10]) was 12%. For the same compound, the “Population Fragmented Nuclei (%)” value (HEK-293T; [10]) was 8%, the “Population Healthy Nuclei (%)” value (HEK-293T; [10]) was 76% and the “Population Hoechst High Intensity Objects (%)” value (HEK-293T; [10]) was 4%. The “Population Membrane Permeable-Phenotype (%)” value (HEK-293T; [10]) was 9%, the “Population Mitochondria Different-Phenotype (%)” value (HEK-293T; [10]) was 12% and the “Population Mitotic Cells (%)” value (HEK-293T; [10]) was 87%. For the same compound, the “Population Normal (%)” value (HEK-293T; [10]) was 95%, the “Population Pyknosed Nuclei (%)” value (HEK-293T; [10]) was 14% and the “Population Tubulin-Different-Phenotype (%)” value (HEK-293T; [10]) was 35%. For the same compound, the “Total Cell Count” value (HEK-293T; [10]) was 420, the “Population Apoptotic (%)” value (HEK-293T; [11]) was 66% and the “Population Fragmented Nuclei (%)” value (HEK-293T; [11]) was 12%. The “Population Healthy Nuclei (%)” value (HEK-293T; [11]) was 48%, the “Population Hoechst High Intensity Objects (%)” value (HEK-293T; [11]) was 45% and the “Population Membrane Permeable-Phenotype (%)” value (HEK-293T; [11]) was 1%. The “Population Mitochondria Different-Phenotype (%)” value (HEK-293T; [11]) was 93%, the “Population Mitotic Cells (%)” value (HEK-293T; [11]) was 33% and the “Population Normal (%)” value (HEK-293T; [11]) was 54%. The “Population Pyknosed Nuclei (%)” value (HEK-293T; [11]) was 39%, the “Population Tubulin-Different-Phenotype (%)” value (HEK-293T; [11]) was 96% and the “Total Cell Count” value (HEK-293T; [11]) was 288. The “Population Apoptotic (%)” value (HEK-293T; [12]) was 74%, the “Population Fragmented Nuclei (%)” value (HEK-293T; [12]) was 7% and the “Population Healthy Nuclei (%)” value (HEK-293T; [12]) was 54%. For the same compound, the “Population Hoechst High Intensity Objects (%)” value (HEK-293T; [12]) was 37%, the “Population Membrane Permeable-Phenotype (%)” value (HEK-293T; [12]) was 2% and the “Population Mitochondria Different-Phenotype (%)” value (HEK-293T; [12]) was 90%. The “Population Mitotic Cells (%)” value (HEK-293T; [12]) was 25%, the “Population Normal (%)” value (HEK-293T; [12]) was 62% and the “Population Pyknosed Nuclei (%)” value (HEK-293T; [12]) was 37%. For the same compound, the “Population Tubulin-Different-Phenotype (%)” value (HEK-293T; [12]) was 91% and the “Total Cell Count” value (HEK-293T; [12]) was 217.

Reference: ChEMBL document CHEMBL4689842, “EUbOPEN Chemogenomics Library wave 1” (2021)
